Measured values as given in ChEMBL document CHEMBL3112425, “Design, synthesis, and structure-activity relationship studies of a potent PACE4 inhibitor” (J Med Chem, 2014).
Square brackets hold non-standard residues; d marks the D form. Peptide text beside a SMILES is read from it. * marks the point of attachment. NH(4-amidinobenzyl) = N=C(N)c1ccc(CN*)cc1; Nle = CCCC[C@H](N)C(=O)O

Experiments:
[1] = Acute toxicity in human DU145 cells assessed as cell death/lysis at 100 uM after 4 hrs by LDH assay; assay type: cell-based, DU-145; conditions: read-out: INH
In short: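 DU145 cells (RPMI 1640, 5% FBS, 37 °C, 5% CO2) plated; 24 h later peptides added at 100 μM. After 4 h, release of lactate dehydrogenase into the medium was quantified enzymatically with a commercial LDH cytotoxicity kit as the measure of acute membrane damage/lysis.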

PC-3 [2] = assay: Cytotoxicity against human PC3 cells after 72 hrs by MTT assay; assay type: functional, cell-based; conditions: PC-3, 72 h
In short: (§1)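 Prostate cancer cells were kept in RPMI 1640 at 37 °C, 5% CO2, with 5% FBS for DU145 and 10% FBS for LNCaP and PC3. After 24 h, medium was changed and peptides added at various concentrations, up to 350 μM. Viability was read by MTT after 72 h treatment. IC50 from dose–response curves, triplicate, mean ± SEM.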

LNCaP [3] = assay: Cytotoxicity against human LNCAP cells after 72 hrs by MTT assay; assay type: functional, cell-based; in short: as §1
DU-145 [4] = assay: Cytotoxicity against human DU145 cells after 72 hrs by MTT assay; assay type: functional, cell-based; conditions: DU-145, 72 h; in short: as §1
[5] = Half life in CD-1 mouse plasma at 0.5 ug/uL by RP-HPLC analysis; assay type: ADME, cell-free
In short: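 Peptides at 0.5 μg/μL were incubated at 37 °C in heparinized plasma pooled from mixed-sex CD1 mice. At each time point the reaction was stopped with 1 M guanidinium-HCl, then acetonitrile, and proteins were spun out. Supernatant peptide AUC (RP-HPLC) was compared with non-incubated samples. Half-life came from a one-phase decay fit. Run ≥3 times, duplicate per time point.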

Furin = Furin (Homo sapiens, UniProt P09958); assay: Inhibition of human recombinant furin expressed in drosophila schneider 2 cells using pyroGlu-Arg-Thr-Lys-Arg-AMC as substrate after 1 hr
In short: (§2)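 Human enzymes were expressed in Drosophila S2 cells and purified. Fluorogenic pyroGlu-RTKR-AMC was used at fixed concentration with varied inhibitor, 37 °C over 1 h. Buffers: furin, 100 mM Hepes pH 7.5, 1 mM CaCl2, 1 mM β-mercaptoethanol, 1.8 mg/mL BSA; PACE4 and PC7, 20 mM Bis-Tris pH 6.5, 1 mM CaCl2, 1.8 mg/mL BSA; PC2, same buffer at pH 5.7. Ki from IC50 (Cheng–Prusoff), or apparent Ki (Morrison) for tight binders. Triplicate, mean ± SD.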

[6] = target: T1, Proprotein convertase subtilisin/kexin type 6 (Homo sapiens, UniProt P29122); assay: Inhibition of human recombinant PACE4 expressed in drosophila schneider 2 cells using pyroGlu-Arg-Thr-Lys-Arg-AMC as substrate after 1 hr; in short: as §2
T1 sequence (P29122 whole entry): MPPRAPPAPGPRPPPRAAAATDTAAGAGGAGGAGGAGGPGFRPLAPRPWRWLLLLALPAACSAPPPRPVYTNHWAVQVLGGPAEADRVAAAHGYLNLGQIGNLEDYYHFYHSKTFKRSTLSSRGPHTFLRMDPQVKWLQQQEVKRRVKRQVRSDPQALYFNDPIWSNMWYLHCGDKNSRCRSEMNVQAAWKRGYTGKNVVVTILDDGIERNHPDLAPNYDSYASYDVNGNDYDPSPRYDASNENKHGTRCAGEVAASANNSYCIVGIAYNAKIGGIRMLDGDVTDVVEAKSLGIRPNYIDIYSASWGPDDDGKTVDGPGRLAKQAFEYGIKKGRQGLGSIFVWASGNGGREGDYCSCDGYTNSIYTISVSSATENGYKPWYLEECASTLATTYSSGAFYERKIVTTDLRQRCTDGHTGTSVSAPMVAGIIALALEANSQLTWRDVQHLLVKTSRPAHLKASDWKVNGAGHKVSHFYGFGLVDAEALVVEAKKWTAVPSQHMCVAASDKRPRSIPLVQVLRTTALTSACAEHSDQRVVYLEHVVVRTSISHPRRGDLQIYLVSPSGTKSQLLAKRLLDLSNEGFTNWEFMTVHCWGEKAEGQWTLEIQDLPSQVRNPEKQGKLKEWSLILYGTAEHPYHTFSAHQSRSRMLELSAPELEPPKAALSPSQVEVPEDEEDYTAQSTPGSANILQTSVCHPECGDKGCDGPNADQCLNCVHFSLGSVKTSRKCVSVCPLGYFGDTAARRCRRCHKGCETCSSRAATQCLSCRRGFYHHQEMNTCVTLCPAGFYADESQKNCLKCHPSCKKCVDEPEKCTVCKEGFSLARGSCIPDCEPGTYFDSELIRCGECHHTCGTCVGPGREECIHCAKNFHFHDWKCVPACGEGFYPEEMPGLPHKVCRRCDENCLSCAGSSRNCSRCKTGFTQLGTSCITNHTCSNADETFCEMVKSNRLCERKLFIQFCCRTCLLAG

[7] = target: T2, Neuroendocrine convertase 2 (Homo sapiens, UniProt P16519); assay: Inhibition of human PC2 expressed in drosophila schneider 2 cells using pyroGlu-Arg-Thr-Lys-Arg-AMC as substrate after 1 hr; in short: as §2
T2 sequence (P16519 whole entry): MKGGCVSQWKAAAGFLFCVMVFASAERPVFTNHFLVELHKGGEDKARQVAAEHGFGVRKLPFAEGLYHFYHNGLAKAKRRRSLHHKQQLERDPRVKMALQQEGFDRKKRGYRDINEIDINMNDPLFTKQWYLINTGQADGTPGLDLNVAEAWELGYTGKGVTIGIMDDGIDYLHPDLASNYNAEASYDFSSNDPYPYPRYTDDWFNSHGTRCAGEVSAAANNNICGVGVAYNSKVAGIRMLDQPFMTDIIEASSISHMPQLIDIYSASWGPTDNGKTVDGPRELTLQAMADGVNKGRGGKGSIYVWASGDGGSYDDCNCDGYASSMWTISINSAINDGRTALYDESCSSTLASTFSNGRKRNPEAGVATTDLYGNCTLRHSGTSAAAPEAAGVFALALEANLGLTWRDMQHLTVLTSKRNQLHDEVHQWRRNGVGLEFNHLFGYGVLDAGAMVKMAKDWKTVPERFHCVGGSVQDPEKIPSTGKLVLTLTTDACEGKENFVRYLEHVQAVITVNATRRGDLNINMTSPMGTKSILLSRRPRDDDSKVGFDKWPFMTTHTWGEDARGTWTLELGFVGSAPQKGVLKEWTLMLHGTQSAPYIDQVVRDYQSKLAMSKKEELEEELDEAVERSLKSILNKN

[8] = target: T3, Proprotein convertase subtilisin/kexin type 7 (Homo sapiens, UniProt Q16549); assay: Inhibition of human PC7 expressed in drosophila schneider 2 cells using pyroGlu-Arg-Thr-Lys-Arg-AMC as substrate after 1 hr; in short: as §2
T3 sequence (Q16549 whole entry): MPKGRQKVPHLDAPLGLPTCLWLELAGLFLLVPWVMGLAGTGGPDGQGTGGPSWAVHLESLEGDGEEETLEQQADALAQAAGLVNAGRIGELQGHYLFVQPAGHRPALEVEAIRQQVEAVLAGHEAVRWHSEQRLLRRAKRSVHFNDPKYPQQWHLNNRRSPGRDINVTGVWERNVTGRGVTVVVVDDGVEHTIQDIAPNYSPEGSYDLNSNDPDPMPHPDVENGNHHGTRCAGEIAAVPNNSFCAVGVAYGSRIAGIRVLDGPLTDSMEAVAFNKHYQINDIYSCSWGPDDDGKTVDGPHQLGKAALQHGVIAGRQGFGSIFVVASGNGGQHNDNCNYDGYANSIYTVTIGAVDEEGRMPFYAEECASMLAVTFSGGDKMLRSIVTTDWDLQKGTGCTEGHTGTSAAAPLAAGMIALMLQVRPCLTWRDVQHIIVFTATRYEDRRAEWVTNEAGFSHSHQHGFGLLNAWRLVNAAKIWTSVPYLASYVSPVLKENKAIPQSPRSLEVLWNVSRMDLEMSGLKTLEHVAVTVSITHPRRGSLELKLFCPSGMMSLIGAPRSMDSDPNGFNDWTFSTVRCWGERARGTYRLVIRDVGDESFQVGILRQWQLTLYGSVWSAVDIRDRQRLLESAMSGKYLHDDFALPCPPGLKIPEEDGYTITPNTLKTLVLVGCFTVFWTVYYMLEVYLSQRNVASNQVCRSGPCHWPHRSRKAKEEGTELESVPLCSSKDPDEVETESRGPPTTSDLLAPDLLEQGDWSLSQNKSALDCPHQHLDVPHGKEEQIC

Plasma = assay: Drug degradation in CD-1 mouse plasma at 0.5 ug/uL after 30 mins by MALDI-TOF MS analysis; assay type: ADME, cell-free; conditions: 0.5 h
In short: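 For fragment mapping, 100 μg peptide was incubated in murine plasma at 37 °C. At each time point, plasma samples were quenched with 3% TFA. Proteins were precipitated with 2 volumes acetonitrile and centrifuged at 17 000g. Supernatants were analyzed by MALDI-TOF MS for C-terminally truncated fragments.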

PC-3 [9] = assay: Cytotoxicity against human PC3 cells up to 350 uM after 72 hrs by MTT assay; assay type: functional; in short: as §1
LNCaP [10] = assay: Cytotoxicity against human LNCAP cells up to 350 uM after 72 hrs by MTT assay; assay type: functional; in short: as §1
DU-145 [11] = assay: Cytotoxicity against human DU145 cells up to 350 uM after 72 hrs by MTT assay; assay type: functional; in short: as §1
DU-145 [12] = assay: Cellular uptake in human DU145 cells after 1 hr by propidium iodide staining-based FACS analysis; assay type: ADME, cell-based; conditions: du-145, 1 h
In short: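 FITC-βAla-labelled peptides at 10 μM were given to DU145 cells for 1 h in serum-free RPMI. Cells were collected, then washed twice with 0.05% trypsin (5 min, 37 °C) to strip membrane-bound peptide. Propidium iodide (10 μg/mL, 2 min) excluded damaged cells. FACS read 10 000 events/sample as geometric mean fluorescence, against untreated-cell autofluorescence.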

Chain of Furin (P09958 whole entry): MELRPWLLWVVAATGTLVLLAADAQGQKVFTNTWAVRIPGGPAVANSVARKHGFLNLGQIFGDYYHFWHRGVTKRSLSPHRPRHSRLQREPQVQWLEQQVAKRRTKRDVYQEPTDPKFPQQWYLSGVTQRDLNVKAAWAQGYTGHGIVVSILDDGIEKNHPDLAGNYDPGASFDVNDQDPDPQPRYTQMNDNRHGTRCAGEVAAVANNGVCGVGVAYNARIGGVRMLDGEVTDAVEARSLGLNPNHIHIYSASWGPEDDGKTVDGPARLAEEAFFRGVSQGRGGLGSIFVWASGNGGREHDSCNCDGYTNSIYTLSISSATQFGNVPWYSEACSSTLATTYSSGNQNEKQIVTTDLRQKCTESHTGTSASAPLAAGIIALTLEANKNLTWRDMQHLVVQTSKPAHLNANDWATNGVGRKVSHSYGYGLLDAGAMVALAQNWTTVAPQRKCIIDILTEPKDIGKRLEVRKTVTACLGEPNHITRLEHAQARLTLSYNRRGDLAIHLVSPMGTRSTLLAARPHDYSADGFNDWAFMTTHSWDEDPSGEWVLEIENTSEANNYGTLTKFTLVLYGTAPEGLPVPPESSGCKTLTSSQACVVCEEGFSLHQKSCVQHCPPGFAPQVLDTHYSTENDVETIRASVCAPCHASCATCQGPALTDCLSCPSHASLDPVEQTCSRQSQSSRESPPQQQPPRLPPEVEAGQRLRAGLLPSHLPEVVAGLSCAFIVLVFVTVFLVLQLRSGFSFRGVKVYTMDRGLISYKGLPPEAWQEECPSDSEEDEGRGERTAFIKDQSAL

Row | Compound | cytotoxicity at 4 h, 100 µM [1] | IC50 (PC-3 [2]) | IC50 (LNCaP [3]) | IC50 (DU-145 [4]) | half-life at 0.5 ug/uL [5] | Ki (Furin) | Ki [6] | Ki [7] | Ki [8] | Stability (Plasma) | inhibition (INH) (PC-3 [9]) | inhibition (INH) (LNCaP [10]) | inhibition (INH) (DU-145 [11]) | Drug uptake (DU-145 [12])
1 | CCCC[C@@H](NC(C)=O)C(=O)N[C@@H](CC(C)C)C(=O)N[C@@H](CC(C)C)C(=O)N[C@@H](CC(C)C)C(=O)N[C@@H](CCCNC(=N)N)C(=O)N[C@H](C(=O)N[C@@H](CCCCN)C(=O)N[C@@H](CCCNC(=N)N)C(N)=O)C(C)C | < 5% | 150 µM | 90 µM | 80 µM | 7.1 h | 0.8 µM | 0.025 µM | – | – | – | – | – | – | –
2 | CC(=O)N[C@@H](CC(C)C)C(=O)N[C@@H](CC(C)C)C(=O)N[C@@H](CC(C)C)C(=O)N[C@@H](CC(C)C)C(=O)N[C@@H](CCCN=C(N)N)C(=O)N[C@H](C(=O)N[C@@H](CCCCN)C(=O)NCc1ccc(C(=N)N)cc1)C(C)C (Ac-LLLLRVK-{NH(4-amidinobenzyl)}) | < 5% | – | – | – | 12 h | 0.0043 µM | 0.0031 µM | 0.00024 µM | 0.0138 µM | Unstable | – | – | – | –
3 | CCCC[C@H](NC(=O)[C@H](CC(C)C)NC(=O)[C@H](CC(C)C)NC(C)=O)C(=O)N[C@@H](CC(C)C)C(=O)N[C@@H](CCCNC(=N)N)C(=O)N[C@H](C(=O)N[C@@H](CCCCN)C(=O)N[C@@H](CCCNC(=N)N)C(N)=O)C(C)C (Ac-LL[Nle]LRVKR-NH2) | < 5% | – | – | 190 µM | – | 1.98 µM | 0.385 µM | – | – | – | <50% | <50% | – | –
4 | CC(=O)N[C@H](CC(C)C)C(=O)N[C@H](CC(C)C)C(=O)N[C@H](CC(C)C)C(=O)N[C@H](CC(C)C)C(=O)N[C@@H](CCCNC(=N)N)C(=O)N[C@H](C(=O)N[C@@H](CCCCN)C(=O)N[C@@H](CCCNC(=N)N)C(N)=O)C(C)C | < 5% | – | – | – | – | 7.3 µM | 14 µM | – | – | – | <50% | <50% | <50% | –
5 | CC(=O)N[C@H](CC(C)C)C(=O)N[C@@H](CC(C)C)C(=O)N[C@@H](CC(C)C)C(=O)N[C@@H](CC(C)C)C(=O)N[C@@H](CCCN=C(N)N)C(=O)N[C@H](C(=O)N[C@@H](CCCCN)C(=O)N[C@@H](CCCN=C(N)N)C(N)=O)C(C)C | < 5% | 190 µM | 150 µM | 70 µM | 8.6 h | 0.76 µM | 0.024 µM | – | – | Unstable | – | – | – | Active
6 | CC(=O)N[C@@H](CC(C)C)C(=O)N[C@@H](CC(C)C)C(=O)N[C@@H](CC(C)C)C(=O)N[C@@H](CC(C)C)C(=O)N[C@@H](CCCNC(=N)N)C(=O)N[C@H](C(=O)N[C@@H](CCCCN)C(=O)N[C@@H](CCCNC(=N)N)C(N)=O)C(C)C | < 5% | – | – | – | 5.1 h | – | 0.02 µM | – | – | Unstable | <50% | – | – | Active
